PubChem BioAssay AID2170 (The Scripps Research Institute Molecular Screening Center, 2009)
The campaign covered roughly 2,400 compounds. About 660 (28%) were called active.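 Rule for the calls: active = mean inhibition over replicate wells above the hit cutoff set for the earlier primary screen (cut at about 29% in these data); inactive = the rest.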 The list is a sample of the results.

Test system: M18 aspartyl aminopeptidase (Plasmodium falciparum 3D7)
Experiment: inhibition of P. falciparum M18 aminopeptidase – biochemical, QFRET, recombinant enzyme, triplicate, confirmation (AID 2170);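 note: 0% = median of test compound wells and 100% = 2 mM ZnCl2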
Settings: recombinant PfM18AAP, H-Glu-NHMec fluorogenic cleavage; at 7.35 µM; stronger effect = higher value
In short: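 Material: purified recombinant M18 aspartyl aminopeptidase (PFM18AAP) from Plasmodium falciparum. Input: 5 µg/mL enzyme before substrate. Times: 30 min pre-incubation, then 90 min reaction, 25 °C. Detection: fluorescence, excitation 340 nm, emission 450 nm, read at 0 and 90 min. Benchmarks: ZnCl2 inhibitor control. Replication: triplicate wells per compound.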

Row | SMILES | inhibition
1 | c1ccc(-c2ccc3c(c2)NC(C2Nc4cc(-c5ccccc5)ccc4O2)O3)cc1 (stereo not drawn) | -52.4% (inactive)
2 | COc1ccc(N/C=C(\C2OC(=O)c3ccccc32)[N+](=O)[O-])cc1 (stereo not drawn) | -36.7% (inactive)
3 | O=C(CN1CCN(c2ccc(O)cc2)CC1)Nc1ccc(-c2ccccc2)cc1 | -14.9% (inactive)
4 | O=C(Nc1ccccc1Cl)Nn1cnnc1 | 65.9% (active)
5 | c1ccc2c(c1)OCC(c1nn3cnnc3s1)O2 (stereo not drawn) | -28.2% (inactive)
6 | CCOc1cccc(/C=N/NC(=S)NCCN2CCOCC2)c1O | 16.9% (inactive)
7 | Oc1ccc(/C=N/Nc2ccc(C(F)(F)F)cn2)cc1O | 6.58% (inactive)
8 | CCCc1nc2ccccc2c(=O)n1/N=C/c1ccc(O)c(O)c1 | 28.4% (active)
9 | CC(C)(C)NC(=O)C(c1ccncc1)N(C(=O)CNC(=O)c1ccco1)c1ccc2c(c1)OCO2 (stereo not drawn) | -44.5% (inactive)
10 | Cc1cc(/C=N/Nc2ccc([N+](=O)[O-])cn2)c(C)n1-c1cccc(C(=O)O)c1 | -23.4% (inactive)
11 | O=C(CSC(=S)N1CCOCC1)c1cc(Br)cc(Br)c1O | -45.7% (inactive)
12 | CC(=O)N(c1ccc2oc(=O)sc2c1)S(=O)(=O)c1ccc(C)cc1 | -21.7% (inactive)
13 | CC(C)C1N=C2c3ccccc3N=C(SCC(=O)c3ccc(O)c(O)c3)N2C1=O (stereo not drawn) | 39% (active)
14 | COc1ccc2c(c1)C(C)=CC(C)(C)N2C(=O)Nc1ccccc1 | -22.9% (inactive)
15 | COc1cc(NC(=S)N2CCCC(C)C2)c(OC)cc1Cl (stereo not drawn) | -0.38% (inactive)
16 | COc1cc(S(=O)(=O)Nc2ncn[nH]2)ccc1Cl | 34.1% (active)
17 | Cc1ccc(-c2ccc(/C=C(\C#N)C(N)=S)o2)c([N+](=O)[O-])c1 | -32.7% (inactive)
18 | NC(=S)N/N=C/c1coc2cc(Cl)ccc2c1=O | -23.6% (inactive)
19 | COc1ccc(/C=N/Nc2nc3ccccc3o2)cc1OC | -38.4% (inactive)
20 | CC(=O)c1ccc(NC(=O)CCc2nnc3ccc(NCc4ccco4)nn23)cc1 | -28.5% (inactive)
21 | Cc1cc(-c2ccc(/C=N/n3cnnc3)o2)c([N+](=O)[O-])cc1C | 0.8% (inactive)
22 | CCN(CC)c1ccc(/C=N/Nc2nc(C)cc(C)n2)c(O)c1 | 16.4% (inactive)
23 | Cc1nc2nc[nH]n2c(=O)c1C/C=C/c1ccccc1 | 50.7% (active)

Row | SMILES | inhibition
24 | O=C(Nn1cnnc1)c1cc(Cl)ccc1Cl | 55.1% (active)
25 | Cc1ccnc(-n2sc3ccccc3c2=O)n1 | 28.8% (active)
26 | COc1cc(/C=N\Nc2ccc([N+](=O)[O-])cn2)ccc1OCC(=O)O | -18% (inactive)
27 | Cc1cc2c(C)nc(N/N=C/c3ccccc3)nc2o1 | -42.8% (inactive)
28 | CC(/C=C/C1(O)C(C)CC(=O)CC1(C)C)OC1OC(CO)C(O)C(O)C1O (stereo not drawn) | 11.3% (inactive)
29 | O=[N+]([O-])c1ccc(N2CCN(c3ccc(O)cc3)CC2)c(Cl)c1 | -3.08% (inactive)
30 | O=C(CN1CCN(S(=O)(=O)c2cc(Cl)ccc2Cl)CC1)c1ccc(O)c(O)c1 | 31.5% (active)
31 | CN(C)c1ccc(C(CC(=O)O)C(=O)O)cc1 (stereo not drawn) | -38.2% (inactive)
32 | Cc1ccc(S(=O)(=O)N/N=C\c2cc3c(cc2[N+](=O)[O-])OCO3)cc1 | -7.72% (inactive)
33 | O=C(Oc1ccc(Br)cc1C(=S)N1CCOCC1)c1cccc([N+](=O)[O-])c1 | -27.5% (inactive)
34 | CC(C)(C)C(=O)OCc1nc(-c2ccc(O)c(O)c2)cs1 | 53.5% (active)
35 | O=C(CO/N=C/c1ccccc1O)NNC(=O)c1ccccc1Cl | 42.3% (active)
36 | Cc1ccc(Cl)cc1-c1ccc(/C=N/n2cnnc2)o1 | -18.6% (inactive)
37 | O=C(O)CCn1c(O)c(C=C2N=c3ccccc3=N2)sc1=S | -42.5% (inactive)
38 | Cc1nc2ccc(S(=O)(=O)NCC(=O)O)cc2s1 | 12.5% (inactive)
39 | COc1ccccc1-c1nnc(SCC(=O)Nc2cc(C)on2)o1 | -49.2% (inactive)
40 | S=c1[nH]c(-c2cccs2)cn1-c1ccccc1 | 39.1% (active)
41 | O=C(CC(n1cncn1)C(Cl)(Cl)Cl)c1ccc([N+](=O)[O-])cc1 (stereo not drawn) | -9.53% (inactive)
42 | Oc1ccc(N2CCN(C(=S)NCc3ccccc3)CC2)cc1 | -12.9% (inactive)
43 | N#CCC(=O)N/N=C/c1ccc(SCC(=O)Nc2ccccc2)o1 | -37.9% (inactive)
44 | Cn1sc(=O)c2cc(S(=O)(=O)NC3CC3)ccc21 | -11.8% (inactive)
45 | O=C(COc1ccc([N+](=O)[O-])cc1Cl)Nn1cnnc1 | 36.8% (active)
46 | Cc1cc(C)nc(Nc2ncn[nH]2)n1 | 71.7% (active)

Row | SMILES | inhibition
47 | Oc1ccc(-c2csc(Nc3cccnc3)n2)cc1 | 56.6% (active)
48 | CC1CCN(C(=O)c2ccc3c(c2)NC(=O)CN3)CC1 | -7.91% (inactive)
49 | CCn1c(CNS(=O)(=O)c2ccc(Cl)cc2)n[nH]c1=S | -0.52% (inactive)
50 | c1ccc2sc(NN=C3CCCC3)nc2c1 | -44.4% (inactive)
51 | O=C(NNC(=O)c1ccco1)Nc1ccccc1 | 17.1% (inactive)
52 | COc1cc(Br)cc(/C=N/c2ncn[nH]2)c1O | 62.9% (active)
53 | COc1ccc(OCc2nnc3n2N=C(c2ccccc2)C(CC(=O)O)S3)cc1 (stereo not drawn) | 40.8% (active)
54 | O=C(O)c1cccc(NC(=S)N/N=C/c2c[nH]c3ccccc23)c1 | 3.61% (inactive)
55 | COc1cc(/C=C2/C(=O)NN(c3cccc(Cl)c3)C2=O)cc(Br)c1O | 12.9% (inactive)
56 | ONC(=Nc1ccccc1)c1ccccc1Cl | -2.39% (inactive)
57 | O=C(CSc1ncn[nH]1)Nc1ccnc2ccccc12 | 8.46% (inactive)
58 | CCOc1ccc(C2C3=C(CCCC3=O)N(CC(=O)O)C3=C2C(=O)CCC3)cc1 | -43.7% (inactive)
59 | Cc1csc(NC(=O)NC2(C(F)(F)F)Oc3ccccc3O2)n1 | 68.6% (active)
60 | CSc1n[nH]c(=S)n1N | -12.7% (inactive)
61 | COc1cc(/C=N/Nc2nn3cnnc3c3ccccc23)cc(OC)c1OC | -33.8% (inactive)
62 | O=C(N/N=C/c1ccc(O)c(O)c1)C1c2ccccc2Oc2ccccc21 | 37.3% (active)
63 | Cc1ccc(-c2noc(CC(c3ccccc3)c3ccccc3)n2)cc1 | -39.5% (inactive)
64 | OCCN1CCN(C(=S)c2ccc(-c3ccccc3)cc2)CC1 | 14.5% (inactive)
65 | CC(C)(C)c1nnc(N/N=C/c2ccc(O)cc2)n(N)c1=O | -22.7% (inactive)
66 | O=C1CCCCN1CCCC(=O)N1CCCC(Nc2ccc(F)cc2)C1 (stereo not drawn) | -33.7% (inactive)
67 | Cn1c(=O)[nH]c(=O)c2c1[nH]c(=S)n2Cc1ccccc1 | 6.35% (inactive)
68 | Cc1c(CC(=O)N2CCN(C(=O)C3COc4ccccc4O3)CC2)c(=O)oc2c(O)c(O)ccc12 (stereo not drawn) | 32.3% (active)
69 | Cc1cc2nc3c(=O)n(Cc4ccccc4)c(=O)[nH]c3nc2cc1N | 7.01% (inactive)

Row | SMILES | inhibition
70 | Cc1cc([N+](=O)[O-])c(-c2ccc(/C=N/n3cnnc3)o2)cc1Cl | 10.6% (inactive)
71 | O=C(CSc1ncn[nH]1)Nc1nsc(-c2ccccc2)n1 | 14.9% (inactive)
72 | CCOc1ccc(-n2c(O)c(/C=N/Nc3nnc(C)c(=O)[nH]3)c3ccccc3c2=O)cc1 | 12.4% (inactive)
73 | S=c1[nH]nc2c3c4c(sc3ncn12)CCCC4 | -11.8% (inactive)
74 | COc1cc(/C=N/NC(=S)Nc2cccnc2)cc(OC)c1O | 35.5% (active)
75 | O=c1nc(N/N=C/c2ccco2)cn[nH]1 | 18.9% (inactive)
76 | CCN(CC)c1ccc2oc(=O)c(C)nc2c1 | 27.1% (inactive)
77 | CCOC(=O)NNc1cc(C(F)(F)F)ccn1 | 28.2% (active)
78 | CNC(=S)NNC(=O)c1ccc(N(C)C)cc1 | 12.2% (inactive)
79 | Cc1cc(C)nc(NNC2=CC(=O)CC(C)(C)C2)n1 | 44.3% (active)
80 | COc1ccc(OCc2n[nH]c(=S)n2N)cc1 | 20.3% (inactive)
81 | O=S(=O)(c1ccc(NC(=S)NN=C(C2CC2)C2CC2)cc1)N1CCOCC1 | 14.8% (inactive)
82 | Oc1cccc(/C=N/Nc2ccc(Cl)nn2)c1O | 20.8% (inactive)
83 | O=C(CSc1ncn[nH]1)Nc1nc(-c2cccc([N+](=O)[O-])c2)cs1 | 36.5% (active)
84 | Cc1nnc(SCC(=O)Nn2cnnc2)s1 | 29.1% (active)
85 | CCOCCCNC(=O)c1ccc(CS(=O)(=O)c2cccc(C(F)(F)F)c2)o1 | -29.5% (inactive)
86 | CC(OC(=O)c1ccc2noc(-c3ccccc3)c2c1)C(N)=O (stereo not drawn) | -28.2% (inactive)
87 | NC(=O)C1CCN(C(=O)/C(=C/c2ccco2)NC(=O)c2ccccc2)CC1 | -45.2% (inactive)
88 | CC/C(C)=N/Nc1nc2sc3c(c2c(=O)[nH]1)CC(C)(C)OC3 | 9.57% (inactive)
89 | COc1ccc(OC)c(Nc2nc(-c3ccc(O)c(O)c3)cs2)c1 | 42.4% (active)
90 | NC(=O)c1c(NC(=O)CSc2nnc(-c3ccco3)n2N)sc2c1CCCC2 | -70.9% (inactive)
91 | Cc1ccc(C)c(NC(=O)NNC(=O)c2ccc3ccccc3c2O)c1 | 4.3% (inactive)
92 | Cc1cccc(NC(=O)c2sc3nc(N4CCOCC4)c4c(c3c2N)CCCC4)c1 | 3.82% (inactive)

Row | SMILES | inhibition
93 | Cc1onc(-c2ccccc2)c1C(=O)NNC(=S)NC(=O)c1ccc(F)cc1 | -38.8% (inactive)
94 | Cc1nccn1CC(=O)N/N=C/c1ccc(O)c(O)c1 | 58.4% (active)
95 | Oc1c(C(c2ccco2)N2CCC3(CC2)OCCO3)sc2ncnn12 (stereo not drawn) | -4.87% (inactive)
96 | Cc1ccc(NC(=O)c2c(NC(=O)CCC(=O)O)sc3c2CCCCC3)cc1 | -30.8% (inactive)
97 | CC1(C)CC(=O)C/C(=N\NC(=O)c2cccs2)C1 | 3.68% (inactive)
98 | ClC1(Cl)CC1CSc1ncn[nH]1 (stereo not drawn) | 11.5% (inactive)
99 | Oc1ccc(/C=N/NC2=NCCCCC2)c(O)c1 | 41.8% (active)
100 | CCN1/C(=C/C(=S)Nc2ccccc2)Sc2ccccc21 | 0.1% (inactive)
101 | CCn1ccnc1CNC(=O)CC1C(=O)NCCN1Cc1ccc(F)cc1Cl (stereo not drawn) | -24.5% (inactive)
102 | O=C(Cn1c[n+](CC(=O)c2ccc([N+](=O)[O-])cc2)cn1)c1ccc([N+](=O)[O-])cc1 | 14% (inactive)
103 | Cc1ccc2nc(-c3cccc(Br)c3)cc(C(=O)Nn3cnnc3)c2c1 | 63.4% (active)
104 | CC(C)c1ccc(NC(=S)NNc2ccc(Cl)c(C(=O)O)c2)cc1 | -43.7% (inactive)
105 | O=C(Nc1cccc([N+](=O)[O-])c1)Nn1cnnc1 | 64.6% (active)
106 | COc1cccc2cc(-c3cc(=O)oc4cc(C)c(O)cc34)oc12 | -27.8% (inactive)
107 | CCN(CC)S(=O)(=O)c1cc([N+](=O)[O-])ccc1NNC(=O)Nc1ccccc1 | 25.9% (inactive)
108 | NC(=O)c1c(Nc2nc3c(F)cccc3s2)sc2c1CCCC2 | -18.3% (inactive)
109 | Cc1ccsc1/C=N/Nc1ccc(Cl)nn1 | -14.8% (inactive)
110 | CNC(=O)c1c(NC(NC(=O)c2ccco2)C(=O)c2ccc(Cl)cc2)sc2c1CCCC2 (stereo not drawn) | -18.7% (inactive)
111 | Cn1c(SCC(=O)N/N=C/c2ccc(O)c(O)c2)nc2ccccc21 | 50.9% (active)
112 | COc1c(O)ccc2c1CN1CCc3cc4c(cc3C1C2)OCO4 (stereo not drawn) | 9.45% (inactive)
113 | CCN(CC)c1ccc(NC(=O)CCc2nnc3ccc(N4CCCCC4)nn23)c(C)c1 | -12.9% (inactive)
